Assay results gathered from unrelated publications.
Target: Mitogen-activated protein kinase 14 (MAPK14, Homo sapiens, UniProt Q16539)

SMILES | test | conditions | remaining binding [%]
N[C@H]1CCN(c2nccc(-c3cnn4ncccc34)n2)C1 | binding | 1 µM | 100
O=C(NCCCN1CCOCC1)c1ccc(Nc2nccc(-c3cc4ccccc4s3)n2)cc1 | binding, competition with immobilised ligand | 1 µM | 96
CC1CCCN1c1nccc(-c2cnn3ncccc23)n1 (stereo not shown) | binding | 1 µM | 100
COc1cnc(Nc2cccc(S(N)(=O)=O)c2)nc1N1CCN(c2ccccc2)C(=O)C1 | binding, competition with immobilised ligand | 1 µM | 100
C[C@@H]1CN(c2ccc3ncc(-c4ccc5[nH]nc(C6CC6)c5c4)n3n2)C[C@H](C)O1 | binding, competition with immobilised ligand | 50 nM | 100
Cc1cnn2ncc(-c3ccnc(N(C)C)n3)c2c1 | binding | 1 µM | 100
CNCc1ccccc1-c1csc([C@@H](C)Nc2nc(C)nc3cc(OC)c(OC)cc23)c1 | cell-free assay, competition with immobilised ligand | 1 µM | 87
COc1ccnn2ncc(-c3ccnc(N(C)C)n3)c12 | binding | 1 µM | 87
O=C(NCCCN1CCOCC1)c1ccc(Nc2ncc(Cl)c(-c3ccc(Cl)s3)n2)cc1 | binding, competition with immobilised ligand | 1 µM | 100
COc1ncc2cc3ccccc3nc2c1C#N | cell-free assay, competition with immobilised ligand | 5 µM | 100
O=C(Nc1c[nH]nc1C(=O)NC1CCNCC1)c1cc(F)cc(F)c1 | binding, competition with immobilised ligand | 1 µM | 100
F[C@@H]1CCN(c2nccc(-c3cnn4ncccc34)n2)C1 | binding | 1 µM | 100
CNC(=O)c1ccc(Nc2ncc(C(F)(F)F)c(NCc3nccnc3N(C)S(C)(=O)=O)n2)cc1 | cell-free assay, competition with immobilised ligand | 0.1 µM | 100
O=C(c1ccc(Nc2nccc(-c3cc4ccccc4s3)n2)cc1)N1CCC(N2CCCC2)CC1 | binding, competition with immobilised ligand | 1 µM | 100
CS(=O)(=O)c1cc(C2(NC(=O)c3cncc4c3cnn4-c3ccc(F)cc3)CC2)ccn1 | cell-free assay, competition with immobilised ligand | 1 µM | 100
CN(C)c1nccc(-c2cnc3ncccn23)n1 | binding | 1 µM | 100
Cc1c[nH]c2nccc(Oc3c(F)cc(Nc4cc(Cl)nc(N)n4)cc3F)c12 | cell-free assay, competition with immobilised ligand | 0.1 µM | 100
C[C@H]1CCN(c2nccc(-c3cnn4ncccc34)n2)C1 | binding | 1 µM | 100
CC(C)(C)c1ccc(-c2nc(CBr)nn2-c2cccc(O)c2)cc1 | cell-free assay, competition with immobilised ligand | 10 µM | 100
O=C(O)c1cc(-c2ccc(C3CCNCC3)cc2)c2ccc(-c3ccc(C(F)(F)F)cc3)cc2c1 | cell-free assay, competition with immobilised ligand | 1 µM | 100
Nc1ncc2c(n1)-c1c([nH]c3ccc(C#CC4CC4)cc13)CCCC2 | binding, competition with immobilised ligand | 1 µM | 98
Nc1cnc(N2CCc3cc(S(=O)(=O)Nc4c(F)cc(Cl)cc4F)cc(N4CCCC4=O)c32)nc1 | cell-free assay, competition with immobilised ligand | 1 µM | 100
FC(F)(F)Oc1cccc(-c2cnc3ccc(-c4ccncc4)nn23)c1 | cell-free assay, competition with immobilised ligand | 5 µM | 94
O=C(N1CCS(=O)(=O)CC1)N1C[C@H](c2ccc(OC(F)(F)F)cc2)C[C@H](c2nc(C3CC3)no2)C1 | cell-free assay, competition with immobilised ligand | 1 µM | 100
COC(=O)Nc1nc2ccc(C(=O)c3ccccc3)cc2[nH]1 | cell-free assay, competition with immobilised ligand | 10 µM | 17
